Data set [1] has as its system Mb. To be noted: 25:1 ratio of SDS to Mb; ref [50]; cited from earlier work.
The conditions of data set [2]: cited from earlier work.
For data set [3], the target named is FABP. To be noted: read-out: Dissociation Constant KFABP; flux model input; ref [15]; [45]; cited from earlier work.
The target of data set [4] is Mb (Equus caballus, UniProt P68082). The data set is described as follows: Optical spectra. Set-up: species or system horse.
For data set [5] the following is noted: in the cell, cited from earlier work.
A short description of data set [6]: OA solubility from NMR visible EFG. Format: physicochemical.
Data set [7] in a line: pK of OA by NMR pH titration. Type of data set: physicochemical. Particulars: 0.8 mM OA, 35 °C, 1H NMR, referenced to peak position at pH 12.14.
Data set [8] addresses MbCN (Equus caballus, UniProt P68082). Kind of data set: 1H NMR titration of MbCN with OA. Format: binding, horse. The method in brief:
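Horse metMb converted to MbCN with 5-fold excess KCN in 30mM Tris, 1mM EDTA, pH 7.4. OA stock (10 or 100mM, pH 8.5, 65°C) added to 0.2-0.8 mM MbCN at 35°C (OA:Mb up to 60:1). 1H NMR at 600 MHz, 35°C, Watergate, 10% D2O, TSP reference. Heme methyl intensity loss fitted to a specific plus non-specific 2-site model by Marquardt-Levenberg regression.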

The test system of data set [9] is deoxy Mb. To be noted: ref [47]; [48]; cited from earlier work.
The target in data set [10] is MbCN. To be noted: read-out: MbCN-PA Kd; ref [47]; [48]; cited from earlier work.
Data set [11] concerns the target MbCO. To be noted: read-out: MbCO-PA Kd; ref [47]; [48]; cited from earlier work.

These results are taken from paper PMC4633329 (Chemistry and physics of lipids, 2015).

In brackets after ≈: the same amount, converted by molar mass. Several values for one entry are separate records, joined by “and”; a condition that tells them apart may be missing. Identical values can stand only once. Like-named read-outs stand apart in the source and are kept apart here. Bounds are passed on as bounds.

Chain of Mb (Equus caballus, UniProt P68082) (P68082 whole entry): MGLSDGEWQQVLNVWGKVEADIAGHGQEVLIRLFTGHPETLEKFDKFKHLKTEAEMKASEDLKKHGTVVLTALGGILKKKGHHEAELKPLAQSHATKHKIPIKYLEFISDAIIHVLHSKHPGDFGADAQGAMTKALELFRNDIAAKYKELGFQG
Chain of MbCN (Equus caballus, UniProt P68082) (P68082 whole entry): as above

Consider `CCCCCCCCCCCCOS(=O)(=O)[O-].[Na+]` [SDS, sodium dodecyl sulfate], for which the “loss of Soret band signal intensity” value in data set [1] is on record as 25%.
Consider `CCCCCCCC/C=C\CCCCCCCC(=O)O` [OA, oleic acid], for which the Solubility in data set [2] (66 mM phosphate buffer, pH 7.4 at 37°C, ref [53], listed as Oleate) was 1.00×10^−6 M and 2.83×10^−5 g/100g; in [2] (0.2 M HEPES, pH 7.4 at 37°C, ref [46], listed as Oleate), 6.00×10^−6 M and 1.70×10^−4 g/100g; in [2] (95% of ethanol at 20°C, ref [22]) it was “∞”; in [2] (Acetone at 20°C, ref [22]), “∞”; in [2] (Benzene at 20°C, ref [22]) it was “∞”; in data set [6] (0.8mM MbCN in Tris, pH 7.4 35°C, 0.0904g/100g total OA added), 7.03×10^−2 g/100g. The Solubility is 6.59×10^−2 g/100g in data set [6] (10.8mM MbCN in phosphate, pH 7.4 35°C, 0.0904g/100g total OA added); 1430 µM (≈ 404 µg/mL) in data set [6] (30 mM Tris buffer, 35 °C, pH 7.4, aqueous buffer, kinetic from dmso stock); 2990 µM (≈ 845 µg/mL) in data set [6] (30 mM Tris buffer, 35 °C, pH 12, aqueous buffer, kinetic from dmso stock); 4.04×10^−2 g/100g in data set [6] (30 mM Tris buffer, pH 7.4 35°C, 0.0904g/100g total OA added); 8.45×10^−2 g/100g in data set [6] (30 mM Tris buffer, pH 12 35°C, 0.0904g/100g total OA added); 1260 µM (≈ 356 µg/mL) in data set [6] (100 mM phosphate buffer, 35 °C, pH 7.4, aqueous buffer, kinetic from dmso stock). For the same molecule, in data set [6] (100 mM phosphate buffer, pH 7.4 35°C, 0.0904g/100g total OA added), the Solubility is given as 3.56×10^−2 g/100g. For the same molecule, the Kd in data set [3] is 14 nM; in data set [8] (Dissociation Constant KMb2 (non-specific binding), 2-site model, high OA:Mb), 37 mM; in data set [8] (apparent Kd (Kd1, KMb1), specific OA binding to MbCN, heme 8-CH3 signal loss, OA:Mb < 2:1, pH 7.4, 35 °C), 0.045 mM. Besides, the “hemichrome formation in optical spectra” value in data set [4] (OA:Mb of 5:1 to 50:1) is given as “do not detect any signs of hemichrome formation”. The “reduction in Soret band intensity” value in data set [4] (OA:Mb of 50:1) is reported as 5%; in data set [4] (OA:Mb ratios 20:1 to 50:1), < 5%. For the same molecule, the Soret band position in data set [4] (OA:Mb of 50:1, shifts from 422) is reported as 420 nm; in data set [4] (OA:Mb ratios 20:1 to 50:1, 422 nm without OA) it was 420 nm. The “perturbation of Mb Soret band at 422 nm” value in data set [4] (OA:Mb ratio up to 5:1) is listed as “no significant perturbation”. The “metMb signal in optical spectra” value in data set [4] (OA:Mb up to 50:1) is given as “no detectable metMb signal”. Also, the “Diffusion Constant, Fatty acid (DOA)” value in [5] (highest reported value, ref [52]) is reported as 4.6 × 10^−6 cm^2s^−1. Further, the “pK from peak B” value in data set [7] was 8.22. The “pK from peak D” value in data set [7] worked out at 8.07.
Regarding `CCCCCCCCCCCCCCCC(=O)O` [PA, palmitate], in [9], the “PA interaction with deoxy Mb” value is “does not interact specifically or non-specifically”. Moreover, the Kd is 43 µM in [10] and 39 to 48 µM in [11].

B1: Mb: myoglobin; solutions prepared from lyophilized horse heart protein (protein, UniProt P68082 2-154, looked up)
Myoglobin: GLSDGEWQQVLNVWGKVEADIAGHGQEVLIRLFTGHPETLEKFDKFKHLKTEAEMKASEDLKKHGTVVLTALGGILKKKGHHEAELKPLAQSHATKHKIPIKYLEFISDAIIHVLHSKHPGDFGADAQGAMTKALELFRNDIAAKYKELGFQG
Regarding B1, the “Diffusion Constant, Myoglobin (DMb)” value in data set [5] (ref [34]) is 7.85 × 10^−7 cm^2s^−1.
